Measured values reported in ChEMBL document CHEMBL4689842, “EUbOPEN Chemogenomics Library wave 1” (2021).

System: Fibroblast
Assay: Multiplex assay against human fibroblast
Assay type: toxicity, cell-based
Procedure, shortened: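 Live cells carried four stains from seeding: Hoechst33342, BioTracker Green Microtubule Cytoskeleton Dye, MitoTracker Red and Annexin V Alexa Fluor 680. They were imaged on a CQ1 microscope at 37°C and 5% CO2 after compound addition. Using CellPathfinder machine-learning gating, cells were split into Hoechst high-intensity objects or normal cells, normal cells into healthy, pyknosed or fragmented nuclei, and pyknosed cells into mitotic or apoptotic; tubulin, mitochondrial-mass and membrane-permeability phenotypes are per cents of healthy-nucleus cells.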

[1] = 12 h, 1 µM, compound concentration 1 uM, replicate 1
[2] = 12 h, 1 µM, compound concentration 1 uM, replicate 2
[3] = 12 h, 10 µM, compound concentration 10 uM, replicate 1
[4] = 12 h, 10 µM, compound concentration 10 uM, replicate 2
[5] = 24 h, 1 µM, compound concentration 1 uM, replicate 1
[6] = 24 h, 1 µM, compound concentration 1 uM, replicate 2
[7] = 24 h, 10 µM, compound concentration 10 uM, replicate 1
[8] = 24 h, 10 µM, compound concentration 10 uM, replicate 2

SMILES: COc1ccc(-c2ccc3c(N4CCOCC4)nc(N4C[C@@H](C)O[C@@H](C)C4)nc3n2)cc1CO [Ku-0063794]
- Population Apoptotic (%) [1]: 72%
- Population Fragmented Nuclei (%) [1]: 30%
- Population Healthy Nuclei (%) [1]: 52%
- Population Hoechst High Intensity Objects (%) [1]: 16%
- Population Membrane Permeable-Phenotype (%) [1]: 5%
- Population Mitochondria Different-Phenotype (%) [1]: 1%
- Population Mitotic Cells (%) [1]: 27%
- Population Normal (%) [1]: 83%
- Population Pyknosed Nuclei (%) [1]: 16%
- Population Tubulin-Different-Phenotype (%) [1]: 3%
- Total Cell Count [1]: 281
- Population Apoptotic (%) [2]: 33%
- Population Fragmented Nuclei (%) [2]: 61%
- Population Healthy Nuclei (%) [2]: 30%
- Population Hoechst High Intensity Objects (%) [2]: 35%
- Population Membrane Permeable-Phenotype (%) [2]: 17%
- Population Mitochondria Different-Phenotype (%) [2]: 13%
- Population Mitotic Cells (%) [2]: 66%
- Population Normal (%) [2]: 64%
- Population Pyknosed Nuclei (%) [2]: 8%
- Population Tubulin-Different-Phenotype (%) [2]: 17%
- Total Cell Count [2]: 116
- Population Apoptotic (%) [3]: 77%
- Population Fragmented Nuclei (%) [3]: 72%
- Population Healthy Nuclei (%) [3]: 20%
- Population Hoechst High Intensity Objects (%) [3]: 63%
- Population Membrane Permeable-Phenotype (%) [3]: 14%
- Population Mitochondria Different-Phenotype (%) [3]: 3%
- Population Mitotic Cells (%) [3]: 22%
- Population Normal (%) [3]: 36%
- Population Pyknosed Nuclei (%) [3]: 6%
- Population Tubulin-Different-Phenotype (%) [3]: 7%
- Total Cell Count [3]: 736
- Population Apoptotic (%) [4]: 0%
- Population Fragmented Nuclei (%) [4]: 82%
- Population Healthy Nuclei (%) [4]: 17%
- Population Hoechst High Intensity Objects (%) [4]: 66%
- Population Membrane Permeable-Phenotype (%) [4]: 42%
- Population Mitochondria Different-Phenotype (%) [4]: 42%
- Population Mitotic Cells (%) [4]: 0%
- Population Normal (%) [4]: 33%
- Population Pyknosed Nuclei (%) [4]: 0%
- Population Tubulin-Different-Phenotype (%) [4]: 28%
- Total Cell Count [4]: 244
- Population Apoptotic (%) [5]: 67%
- Population Fragmented Nuclei (%) [5]: 33%
- Population Healthy Nuclei (%) [5]: 54%
- Population Hoechst High Intensity Objects (%) [5]: 18%
- Population Membrane Permeable-Phenotype (%) [5]: 7%
- Population Mitochondria Different-Phenotype (%) [5]: 2%
- Population Mitotic Cells (%) [5]: 32%
- Population Normal (%) [5]: 81%
- Population Pyknosed Nuclei (%) [5]: 11%
- Population Tubulin-Different-Phenotype (%) [5]: 3%
- Total Cell Count [5]: 290
- Population Apoptotic (%) [6]: 80%
- Population Fragmented Nuclei (%) [6]: 65%
- Population Healthy Nuclei (%) [6]: 28%
- Population Hoechst High Intensity Objects (%) [6]: 25%
- Population Membrane Permeable-Phenotype (%) [6]: 9%
- Population Mitochondria Different-Phenotype (%) [6]: 13%
- Population Mitotic Cells (%) [6]: 20%
- Population Normal (%) [6]: 74%
- Population Pyknosed Nuclei (%) [6]: 6%
- Population Tubulin-Different-Phenotype (%) [6]: 13%
- Total Cell Count [6]: 105
- Population Apoptotic (%) [7]: 59%
- Population Fragmented Nuclei (%) [7]: 72%
- Population Healthy Nuclei (%) [7]: 21%
- Population Hoechst High Intensity Objects (%) [7]: 58%
- Population Membrane Permeable-Phenotype (%) [7]: 10%
- Population Mitochondria Different-Phenotype (%) [7]: 0%
- Population Mitotic Cells (%) [7]: 40%
- Population Normal (%) [7]: 41%
- Population Pyknosed Nuclei (%) [7]: 6%
- Population Tubulin-Different-Phenotype (%) [7]: 7%
- Total Cell Count [7]: 790
- Population Apoptotic (%) [8]: 100%
- Population Fragmented Nuclei (%) [8]: 78%
- Population Healthy Nuclei (%) [8]: 20%
- Population Hoechst High Intensity Objects (%) [8]: 70%
- Population Membrane Permeable-Phenotype (%) [8]: 28%
- Population Mitochondria Different-Phenotype (%) [8]: 21%
- Population Mitotic Cells (%) [8]: 0%
- Population Normal (%) [8]: 29%
- Population Pyknosed Nuclei (%) [8]: 1%
- Population Tubulin-Different-Phenotype (%) [8]: 21%
- Total Cell Count [8]: 241
